In ChEMBL document CHEMBL1142636 (2000):

Tests used:
NCI-H23 = experiment: Growth inhibition of human NCI-H23 cells; type: functional
SK-MEL-2 = experiment: Growth inhibition of human SK-MEL-2 cells; type: functional
Summary of the method: (§1)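 Tested at the NCI in its human disease-oriented in vitro screen of 60 tumour cell lines, following the Monks et al. methods. Activity is expressed as GI50, given as log molar values.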

U-251 = experiment: Growth inhibition of human U251 cells; type: functional; summary of the method: as §1
K562 = experiment: Growth inhibition of human K562 cells; type: functional
ACHN = experiment: Growth inhibition of human ACHN cells; type: functional
HCC 2998 = experiment: Growth inhibition of human HCC2998 cells; type: functional
M14 = experiment: Growth inhibition of human M14 cells; type: functional
HOP-92 = experiment: Growth inhibition of human HOP92 cells; type: functional
SK-MEL-28 = experiment: Growth inhibition of human SK-MEL-28 cells; type: functional; summary of the method: as §1
MDA-MB-435 = experiment: Growth inhibition of human MDA-MB-435 cells; type: functional
CCRF-CEM = experiment: Growth inhibition of human CCRF-CEM cells; type: functional
EKVX = experiment: Growth inhibition of human EKVX cells; type: functional
TK-10 = experiment: Growth inhibition of human TK10 cells; type: functional; summary of the method: as §1
NCI-H322M = experiment: Growth inhibition of human NCI-H322M cells; type: functional
NCI-H522 = experiment: Growth inhibition of human NCI-H522 cells; type: functional
[1] = Growth inhibition of human MCF7/ADR-RES cells; type: functional; details: NCI/ADR-RES
KM-20L2 = experiment: Growth inhibition of human KM20L2 cells; type: functional
Malme-3M = experiment: Growth inhibition of human MALME-3M cells; type: functional
RXF 393 = experiment: Growth inhibition of human […] cells; type: functional
KM12 = experiment: Growth inhibition of human KM12 cells; type: functional
NCI-H460 = experiment: Growth inhibition of human NCI-H460 cells; type: functional
IGROV-1 = experiment: Growth inhibition of human IGROV1 cells; type: functional
HCT-116 = experiment: Growth inhibition of human HCT116 cells; type: functional
DLD-1 = experiment: Growth inhibition of human DLD1 cells; type: functional
PC-3 = experiment: Growth inhibition of human PC3 cells; type: functional
MCF7 = experiment: Growth inhibition of human MCF7 cells; type: functional
COLO 205 = experiment: Growth inhibition of human COLO205 cells; type: functional
SK-OV-3 = experiment: Growth inhibition of human SK-OV-3 cells; type: functional; summary of the method: as §1
SF-268 = experiment: Growth inhibition of human SF268 cells; type: functional; summary of the method: as §1
786-0 = experiment: Growth inhibition of human 786-0 cells; type: functional
MDA-N = experiment: Growth inhibition of human MDA-N cells; type: functional
CAKI-1 = experiment: Growth inhibition of human CAKI1 cells; type: functional
[2] = Growth inhibition of human LXFL529 cells; type: functional; details: LXFL 529
[3] = Growth inhibition of human HL60(TB) cells; type: functional, HL-60(TB)
MDA-MB-231 = experiment: Growth inhibition of human MDA-MB-231 cells; type: functional
SNB-19 = experiment: Growth inhibition of human SNB19 cells; type: functional; summary of the method: as §1
A498 = experiment: Growth inhibition of human A498 cells; type: functional
HCT-15 = experiment: Growth inhibition of human HCT15 cells; type: functional
[4] = Growth inhibition of human OVACR8 cells; type: functional
M19-MEL = experiment: Growth inhibition of human M19-MEL cells; type: functional
SNB-75 = experiment: Growth inhibition of human SNB75 cells; type: functional; summary of the method: as §1
MOLT-4 = experiment: Growth inhibition of human MOLT4 cells; type: functional
DU-145 = experiment: Growth inhibition of human DU145 cells; type: functional
Hs-578T = experiment: Growth inhibition of human HS578T cells; type: functional
NCI-H226 = experiment: Growth inhibition of human NCI-H226 cells; type: functional
T47D = experiment: Growth inhibition of human T47D cells; type: functional; summary of the method: as §1
[5] = Growth inhibition of human RPMI8266 cells; type: functional
SR = experiment: Growth inhibition of human SR cells; type: functional; summary of the method: as §1
LOX IMVI = experiment: Growth inhibition of human LOX IMVI cells; type: functional
SF-539 = experiment: Growth inhibition of human SF539 cells; type: functional; summary of the method: as §1
XF498 = experiment: Growth inhibition of human XF498 cells; type: functional; details: read-out: pLC50 (the source's name) (converted); summary of the method: as §1
SF-295 = experiment: Growth inhibition of human SF295 cells; type: functional; summary of the method: as §1
[6] = Growth inhibition of human […] cells; type: functional
HOP-18 = experiment: Growth inhibition of human HOP18 cells; type: functional
UO-31 = experiment: Growth inhibition of human UO31 cells; type: functional; summary of the method: as §1
HT-29 = experiment: Growth inhibition of human HT29 cells; type: functional
SN12C = experiment: Growth inhibition of human SN12C cells; type: functional; summary of the method: as §1
BT-549 = experiment: Growth inhibition of human BT549 cells; type: functional
DMS-273 = experiment: Growth inhibition of human DMS273 cells; type: functional
UACC-257 = experiment: Growth inhibition of human UACC257 cells; type: functional; summary of the method: as §1
UACC-62 = experiment: Growth inhibition of human UACC62 cells; type: functional; summary of the method: as §1
[7] = Growth inhibition of human OVACR4 cells; type: functional
SW-620 = experiment: Growth inhibition of human SW620 cells; type: functional; summary of the method: as §1
SK-MEL-5 = experiment: Growth inhibition of human SK-MEL-5 cells; type: functional; summary of the method: as §1
[8] = Growth inhibition of human OVACR5 cells; type: functional
HOP-62 = experiment: Growth inhibition of human HOP62 cells; type: functional
[9] = Growth inhibition of human DMS144 cells; type: functional
A549 = experiment: Growth inhibition of human A549 cells; type: functional
[10] = read-out: pLC50 (the source's name) (converted)

Cc1cc2c3ccccc3n3c2c2c1O[C@@]1(C)CC[C@H]([C@@H]2C1)C3(C)C
LC50 (NCI-H23): > 25.1 µM
CC50 (SK-MEL-2; [10]): > 25.1 µM
CC50 (U-251; [10]): > 25.1 µM
LC50 (K562): > 25.1 µM
CC50 (ACHN; [10]): > 25.1 µM
LC50 (HCC 2998): > 25.1 µM
CC50 (M14; [10]): > 25.1 µM
CC50 (HOP-92; [10]): > 25.1 µM
CC50 (SK-MEL-28; [10]): > 25.1 µM
LC50 (MDA-MB-435): > 25.1 µM
LC50 (CCRF-CEM): > 25.1 µM
CC50 (EKVX; [10]): > 25.1 µM
CC50 (TK-10; [10]): > 25.1 µM
LC50 (NCI-H322M): > 25.1 µM
CC50 (NCI-H522; [10]): > 25.1 µM
CC50 [1, 10]: > 25.1 µM
CC50 (KM-20L2; [10]): > 25.1 µM
CC50 (Malme-3M; [10]): > 25.1 µM
CC50 (RXF 393; [10]): > 25.1 µM
CC50 (KM12; [10]): > 25.1 µM
LC50 (NCI-H460): > 25.1 µM
CC50 (IGROV-1; [10]): > 25.1 µM
CC50 (HCT-116; [10]): > 25.1 µM
LC50 (DLD-1): > 25.1 µM
CC50 (PC-3; [10]): > 25.1 µM
CC50 (MCF7; [10]): > 25.1 µM
LC50 (COLO 205): > 25.1 µM
CC50 (SK-OV-3; [10]): > 25.1 µM
LC50 (SF-268): > 25.1 µM
CC50 (786-0; [10]): > 25.1 µM
CC50 (MDA-N; [10]): > 25.1 µM
CC50 (CAKI-1; [10]): > 25.1 µM
LC50 [2]: > 25.1 µM
CC50 ([3]; HL-60, read-out: pLC50 (the source's name) (converted)): > 25.1 µM
CC50 (MDA-MB-231; [10]): > 25.1 µM
CC50 (SNB-19; [10]): > 25.1 µM
CC50 (A498; [10]): > 25.1 µM
CC50 (HCT-15; [10]): > 25.1 µM
CC50 [4, 10]: > 25.1 µM
CC50 (M19-MEL; [10]): > 25.1 µM
CC50 (SNB-75; [10]): > 25.1 µM
LC50 (MOLT-4): > 25.1 µM
CC50 (DU-145; [10]): > 25.1 µM
CC50 (Hs-578T; [10]): > 25.1 µM
LC50 (NCI-H226): > 25.1 µM
LC50 (T47D): > 25.1 µM
CC50 [5, 10]: > 25.1 µM
LC50 (SR): > 25.1 µM
CC50 (LOX IMVI; [10]): > 25.1 µM
CC50 (SF-539; [10]): > 25.1 µM
CC50 (XF498): > 25.1 µM
CC50 (SF-295; [10]): > 25.1 µM
CC50 [6, 10]: > 25.1 µM
CC50 (HOP-18; [10]): > 25.1 µM
CC50 (UO-31; [10]): > 25.1 µM
LC50 (HT-29): > 25.1 µM
CC50 (SN12C; [10]): > 25.1 µM
LC50 (BT-549): > 25.1 µM
LC50 (DMS-273): > 25.1 µM
CC50 (UACC-257; [10]): > 25.1 µM
CC50 (UACC-62; [10]): > 25.1 µM
CC50 [7, 10]: > 25.1 µM
LC50 (SW-620): > 25.1 µM
CC50 (SK-MEL-5; [10]): > 25.1 µM
CC50 [8, 10]: > 25.1 µM
LC50 (HOP-62): > 25.1 µM
LC50 [9]: > 25.1 µM
LC50 (A549): > 25.1 µM

COc1cc(C(=O)O)cc2c1[nH]c1ccccc12 [MUKOEIC ACID]
GI50 (NCI-H23): 25.1 µM
GI50 (SK-MEL-2): 25.1 µM
GI50 (U-251): 25.1 µM
GI50 (K562): 25.1 µM
GI50 (ACHN): 25.1 µM
GI50 (HCC 2998): 25.1 µM
GI50 (M14): 25.1 µM
GI50 (HOP-92): 25.1 µM
GI50 (SK-MEL-28): 25.1 µM
GI50 (MDA-MB-435): 25.1 µM
GI50 (CCRF-CEM): 25.1 µM
GI50 (EKVX): 25.1 µM
GI50 (TK-10): 25.1 µM
GI50 (NCI-H322M): 25.1 µM
GI50 (NCI-H522): 25.1 µM
GI50 [1]: 25.1 µM
GI50 (KM-20L2): 25.1 µM
GI50 (Malme-3M): 25.1 µM
GI50 (RXF 393): 25.1 µM
GI50 (KM12): 25.1 µM
GI50 (NCI-H460): 25.1 µM
GI50 (IGROV-1): 25.1 µM
GI50 (HCT-116): 25.1 µM
GI50 (DLD-1): 25.1 µM
GI50 (PC-3): 25.1 µM
GI50 (MCF7): 25.1 µM
GI50 (COLO 205): 25.1 µM
GI50 (SK-OV-3): 25.1 µM
GI50 (SF-268): 25.1 µM
GI50 (786-0): 25.1 µM
GI50 (MDA-N): 25.1 µM
GI50 (CAKI-1): 25.1 µM
GI50 [2]: 25.1 µM
GI50 ([3]; HL-60): 25.1 µM
GI50 (MDA-MB-231): 25.1 µM
GI50 (SNB-19): 25.1 µM
GI50 (A498): 25.1 µM
GI50 (HCT-15): 25.1 µM
GI50 [4]: 25.1 µM
GI50 (M19-MEL): 25.1 µM
GI50 (SNB-75): 25.1 µM
GI50 (MOLT-4): 25.1 µM
GI50 (DU-145): 25.1 µM
GI50 (Hs-578T): 25.1 µM
GI50 (NCI-H226): 25.1 µM
GI50 (T47D): 25.1 µM
GI50 [5]: 25.1 µM
GI50 (SR): 25.1 µM
GI50 (LOX IMVI): 25.1 µM
GI50 (SF-539): 25.1 µM
GI50 (SF-295): 25.1 µM
GI50 [6]: 25.1 µM
GI50 (HOP-18): 25.1 µM
GI50 (UO-31): 25.1 µM
GI50 (HT-29): 25.1 µM
GI50 (SN12C): 25.1 µM
GI50 (BT-549): 25.1 µM
GI50 (DMS-273): 25.1 µM
GI50 (UACC-257): 25.1 µM
GI50 (UACC-62): 25.1 µM
GI50 [7]: 25.1 µM
GI50 (SW-620): 25.1 µM
GI50 (SK-MEL-5): 25.1 µM
GI50 [8]: 25.1 µM
GI50 (HOP-62): 25.1 µM
GI50 [9]: 25.1 µM
GI50 (A549): 25.1 µM
